The nature of experiment [1]: Displacement of (14-(2-{[3-({2-{[4-(cyanomethyl)phenyl]amino}-6-[(5-cyclopropyl-1H-pyrazol-3-yl)-amino]-4-pyrimidinyl}amino)propyl]amino}-2-oxoethyl)-16,16,18,18-tetramethyl-6,7,7a,8a,9,10,16,18-octahydrobenzo[2'',3'']indolizino-[8'',7'':5',6']pyrano[3',2':3,4]pyrido[1,2-a]indol-5-ium-2-sulfonate from rat RIP1 (1 to 377 residues) expressed in baculovirus infected insect cells measured for 50 mins by fluorescence polarization assay. The essentials:
(§1)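 Competitive FP binding assay in which test compounds displace a fluorescently labeled ATP-competitive ligand from RIP1.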
(In general: In fluorescence polarisation assays a small probe gives low polarisation when free and higher when bound to something large.)

Experiment [2] has as its system Mus musculus. The experiment is described as follows: Protection against TNF-induced lethal shock in mouse assessed as reduction in body temperature loss at 10 mg/kg, po pretreated for 15 mins followed by TNF-stimulation measured after 6 hrs relative to control. Also noted: scale not given: the % may be the effect or the level left. The format is functional.
Experiment [3] deals with Mus musculus. The experiment is described as follows: Protection against TNF-induced lethal shock in mouse assessed as reduction in body temperature loss at 3 mg/kg, po pretreated for 15 mins followed by TNF-stimulation measured after 6 hrs relative to control. Also noted: scale not given: the % may be the effect or the level left. The format is functional.
Experiment [4] deals with Mus musculus. Description: In vivo inhibition of RIP1 in po dosed mouse model of TNF/zVAD-induced lethal shock assessed as plasma concentration required for reduction in body temperature loss pretreated for 15 mins followed by TNF-stimulation measured after 3 hrs. The format is functional, organism-based.
Experiment [5] has as its system Mus musculus. Description: In vivo inhibition of RIP1 in po dosed mouse model of TNF-induced lethal shock assessed as plasma concentration required for reduction in body temperature loss pretreated for 15 mins followed by TNF-stimulation measured after 6 hrs. In kind it is functional, organism-based.
Experiment [6] is described as follows: Inhibition of RIP1 in cynomolgus monkey whole blood assessed as reduction in TNFalpha/[…]/zVAD FMK/SMAC mimetic RMT 5265-IL-1beta production after 6 hrs by sandwich ELISA. The following applies: Macaca fascicularis. The essentials: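 Heparinized venous cynomolgus whole blood was stimulated with stocks of TNF (200 ng/mL), QVD-OPh or zVAD.fmk (400 μM) and RMT 5265 (20 μM), with stock values as printed. Compound was a 5-fold dilution series, top 5 μM, in RPMI/1% FBS/1% DMSO. Incubation was 6 h at 37 °C, 5% CO2, then PBS dilution and centrifugation. Supernatant IL-1β was read by sandwich ELISA.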
(In general: ELISA stands for enzyme-linked immunosorbent assay.)

Experiment [7] in a line: Displacement of (14-(2-{[3-({2-{[4-(cyanomethyl)phenyl]amino}-6-[(5-cyclopropyl-1H-pyrazol-3-yl)-amino]-4-pyrimidinyl}amino)propyl]amino}-2-oxoethyl)-16,16,18,18-tetramethyl-6,7,7a,8a,9,10,16,18-octahydrobenzo[2'',3'']indolizino-[8'',7'':5',6']pyrano[3',2':3,4]pyrido[1,2-a]indol-5-ium-2-sulfonate from monkey RIP1 (1 to 379 residues) expressed in baculovirus infected insect cells measured for 50 mins by fluorescence polarization assay. The arrangement: species or system Macaca mulatta. In a few lines:
as §1

Experiment [8] is described as follows: Displacement of (14-(2-{[3-({2-{[4-(cyanomethyl)phenyl]amino}-6-[(5-cyclopropyl-1H-pyrazol-3-yl)-amino]-4-pyrimidinyl}amino)propyl]amino}-2-oxoethyl)-16,16,18,18-tetramethyl-6,7,7a,8a,9,10,16,18-octahydrobenzo[2'',3'']indolizino-[8'',7'':5',6']pyrano[3',2':3,4]pyrido[1,2-a]indol-5-ium-2-sulfonate from rabbit RIP1 (1 to 371 residues) expressed in baculovirus infected insect cells measured for 50 mins by fluorescence polarization assay. Also noted: species or system Oryctolagus cuniculus. The essentials:
as §1

Experiment [9] in a line: Displacement of (14-(2-{[3-({2-{[4-(cyanomethyl)phenyl]amino}-6-[(5-cyclopropyl-1H-pyrazol-3-yl)-amino]-4-pyrimidinyl}amino)propyl]amino}-2-oxoethyl)-16,16,18,18-tetramethyl-6,7,7a,8a,9,10,16,18-octahydrobenzo[2'',3'']indolizino-[8'',7'':5',6']pyrano[3',2':3,4]pyrido[1,2-a]indol-5-ium-2-sulfonate from dog RIP1 (1 to 373 residues) expressed in baculovirus infected insect cells measured for 50 mins by fluorescence polarization assay. The arrangement: species or system Canis lupus familiaris. In a few lines:
as §1

A short description of experiment [10]: Displacement of (14-(2-{[3-({2-{[4-(cyanomethyl)phenyl]amino}-6-[(5-cyclopropyl-1H-pyrazol-3-yl)-amino]-4-pyrimidinyl}amino)propyl]amino}-2-oxoethyl)-16,16,18,18-tetramethyl-6,7,7a,8a,9,10,16,18-octahydrobenzo[2'',3'']indolizino-[8'',7'':5',6']pyrano[3',2':3,4]pyrido[1,2-a]indol-5-ium-2-sulfonate from mini pig RIP1 (1 to 375 residues) expressed in baculovirus infected insect cells measured for 50 mins by fluorescence polarization assay. The arrangement: species or system Sus scrofa. In a few lines:
as §1

Experiment [11] concerns Mus musculus. Description: Protection against TNF-induced lethal shock in mouse assessed as reduction in body temperature loss at 50 mg/kg, po pretreated for 15 mins followed by TNF-stimulation measured after 6 hrs relative to control. The format is functional. The arrangement: scale not given: the % may be the effect or the level left.
The subject of experiment [12] is Mus musculus. The experiment is described as follows: Protection against TNF/zVAD-induced lethal shock in mouse assessed as reduction in body temperature loss at 3 mg/kg, po pretreated for 15 mins followed by TNF/zVAD-stimulation measured after 3 hrs relative to control. Also noted: scale not given: the % may be the effect or the level left. The format is functional.

Experiment [13] relates to Mus musculus. Description: Protection against TNF/zVAD-induced lethal shock in mouse assessed as reduction in body temperature loss at 10 mg/kg, po pretreated for 15 mins followed by TNF/zVAD-stimulation measured after 3 hrs relative to control. The format is functional. Also noted: scale not given: the % may be the effect or the level left.
Experiment [14] concerns Mus musculus. Description: Protection against TNF/zVAD-induced lethal shock in mouse assessed as reduction in body temperature loss at 50 mg/kg, po pretreated for 15 mins followed by TNF/zVAD-stimulation measured after 3 hrs relative to control. The format is functional. The arrangement: scale not given: the % may be the effect or the level left.
Experiment [15] has as its target T1, Receptor-interacting serine/threonine-protein kinase 1 (Homo sapiens) (UniProt Q13546).
T1 sequence (whole entry): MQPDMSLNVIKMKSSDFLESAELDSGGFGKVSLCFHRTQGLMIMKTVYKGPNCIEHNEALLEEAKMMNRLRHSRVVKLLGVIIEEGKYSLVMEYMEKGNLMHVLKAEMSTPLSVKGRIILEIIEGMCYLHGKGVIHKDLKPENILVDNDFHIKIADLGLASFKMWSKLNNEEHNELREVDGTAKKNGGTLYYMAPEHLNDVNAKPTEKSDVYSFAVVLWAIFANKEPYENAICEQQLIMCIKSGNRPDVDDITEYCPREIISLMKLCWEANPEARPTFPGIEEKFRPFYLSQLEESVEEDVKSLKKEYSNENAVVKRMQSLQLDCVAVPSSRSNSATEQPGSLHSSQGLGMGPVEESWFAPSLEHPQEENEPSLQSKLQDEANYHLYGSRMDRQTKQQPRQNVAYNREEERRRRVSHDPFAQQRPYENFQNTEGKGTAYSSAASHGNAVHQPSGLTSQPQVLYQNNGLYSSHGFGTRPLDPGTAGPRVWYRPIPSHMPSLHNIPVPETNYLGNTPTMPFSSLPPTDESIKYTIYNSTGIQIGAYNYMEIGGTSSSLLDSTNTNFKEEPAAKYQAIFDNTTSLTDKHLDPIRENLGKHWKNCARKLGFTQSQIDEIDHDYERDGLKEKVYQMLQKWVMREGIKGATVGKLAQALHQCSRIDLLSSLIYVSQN

The term IC50 denotes the concentration at which inhibition is half-maximal. Regarding `CN1C(=O)[C@@H](NC(=O)c2n[nH]c(Cc3ccccc3)n2)COc2ccccc21` [GSK2982772], the IC50 in [1] came out at 2000 nM; with Mus musculus [4] it was 3200 nM; in the experiment with Mus musculus [5], 1000 nM; in experiment [6], 4 nM; in experiment [7], 20 nM; in [8] it was 790 nM. Further, the half-maximal inhibitory concentration (IC50) is 5000 nM in [9] and more than 10000 nM in experiment [10]. The Activity in the experiment with Mus musculus [2] is recorded as 80%; with Mus musculus [3], 68%; in the experiment with Mus musculus [11], 87%; with Mus musculus [12], 13%; in the experiment on Mus musculus [13], 63%; in the experiment on Mus musculus [14] it was 93%. The same molecule showed a T1/2 in experiment [15] of 1.87 h.
